This is a sample that favours compounds with a hit; in the whole collection about 4.6% have one here.
OX1R antag-1: human HCRTR1 antagonism. inhibition, % at 5 µM. CHO/OX1R cells, Fluo-8 calcium fluorescence, orexin A. 0.43% of 330,000 active. O43613. AID 434989;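 active means inhibition above its plate's threshold, mean inhibition of all tested compounds on the plate plus 3 SD, cut at about 37% in these data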;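 further: 0% = orexin A challenge wells and 100% = SB-334867-A antagonist wells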
OX1R antag-2: antagonists of human orexin 1 receptor (OX1R) | O43613 | OX1R-expressing cells, FRET antagonist read-out | inhibition, % at 6.6 µM | 1.8% of 330,000 active | AID 485270; in the data active means inhibition mostly above about 38%, no sharp cut-off; inactive means mostly below about 40%;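 further: 0% = agonist challenge alone and 100% = reference antagonist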
GPR7 antagonist: antagonists of human GPR7 (neuropeptides B/W receptor 1) | GPR7-expressing cells, fluorescence antagonist assay | inhibition, % at 4.4 µM | AID 1861 | 1.1% of 290,000 active; in the data active means inhibition above about 16%, passing the limit was not always enough;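 further: cells stimulated with the agonist NPW; 0% = agonist with vehicle and 100% = vehicle without agonist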
Target sequence (P48145 whole entry, looked up): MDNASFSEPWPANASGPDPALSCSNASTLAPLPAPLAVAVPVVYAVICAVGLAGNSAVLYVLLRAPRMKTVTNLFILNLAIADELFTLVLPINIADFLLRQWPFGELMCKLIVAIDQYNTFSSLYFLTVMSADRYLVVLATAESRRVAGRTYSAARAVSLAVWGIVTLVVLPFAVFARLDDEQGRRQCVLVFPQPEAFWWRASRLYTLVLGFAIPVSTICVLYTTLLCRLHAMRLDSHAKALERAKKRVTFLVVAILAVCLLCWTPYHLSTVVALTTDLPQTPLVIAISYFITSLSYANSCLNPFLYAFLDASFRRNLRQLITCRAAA
TAAR1 agonist: human TAAR1 agonism; 0.99% of 360,000 active; CHO RD-HGA16 TAAR1, Fluo-8 calcium fluorescence; vehicle wells 0%, saturating PEA agonist 100%; activation, % at 3 µM; Q96RJ0;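 active means activation above the mean activation of all test compounds in the run plus 3 SD, cut at about 38% in these data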
Target sequence (Q96RJ0 whole entry, looked up): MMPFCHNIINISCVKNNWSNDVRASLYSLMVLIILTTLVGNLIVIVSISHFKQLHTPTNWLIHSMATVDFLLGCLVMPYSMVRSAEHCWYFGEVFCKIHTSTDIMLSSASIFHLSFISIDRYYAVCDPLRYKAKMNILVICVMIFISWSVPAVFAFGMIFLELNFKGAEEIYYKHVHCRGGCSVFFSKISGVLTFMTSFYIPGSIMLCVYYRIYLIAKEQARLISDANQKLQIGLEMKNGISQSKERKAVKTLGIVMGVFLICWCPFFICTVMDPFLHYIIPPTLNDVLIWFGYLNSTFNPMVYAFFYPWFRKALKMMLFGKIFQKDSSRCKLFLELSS
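Benchmarks: low control DMSO, high control PEA (EC100); System: CHO RD-HGA16 cells carrying human TAAR1 plus Gα16; Detection: Fluo-8 fluorescence, 5 s baseline then 140 s kinetic read; Schedule: 17-24 h plating, Fluo-8 75 min 37 °C, 30 min RT; Read-out basis: % activation from peak over basal fluorescence ratio, DMSO-to-PEA scaled.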
TAAR1 antag: human TAAR1 antagonism. Q96RJ0. CHO RD-HGA16 TAAR1, Fluo-8 calcium fluorescence, antagonist. AID 624466. inhibition, % at 3 µM. 1.5% of 360,000 active;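 active means inhibition above a per-plate cutoff, the mean inhibition of test compounds on that plate plus 3 SD, cut at about 49% in these data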;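 further: 0% = DMSO plus EC80 beta-PEA response and 100% = DMSO alone without agonist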
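Assay system: CHO-derived RD-HGA16 cells stably expressing human TAAR1 plus Gα16. Timing: 140 s kinetic read after compound, 140 s after agonist. Technique: kinetic Fluo-8 calcium fluorescence measurement. Measure: % inhibition of agonist calcium response.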
CHO parental Ca: signal in parental CHO cells, OX1R antagonist counter-screen; parental CHO-K1, ATP-induced calcium, Fluo-8 fluorescence; 0.63% of 330,000 active; inhibition, % at 5.6 µM; AID 463079;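 active means inhibition above that plate's mean sample inhibition plus 3 SD, cut at about 26% in these data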;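 further: 0% = ATP-challenged DMSO wells and 100% = DMSO wells without ATP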
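Assay system – parental CHO cells · Reagent – ATP stimulus · Detection – intracellular calcium via Fluo-8 no-wash fluorescent dye · Evaluation – percent inhibition of ATP-evoked calcium rise, normalized to controls · Controls – ATP wells versus no-ATP DMSO wells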
GPR7 antag conf: confirmation of human GPR7 antagonists | shares compounds with GPR7 antagonist | GPR7-expressing cells, calcium fluorescence antagonist mode | inhibition, % at 4.4 µM | 52% of 2,400 active | AID 1952; in the data active means inhibition above about 24%;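 further: stimulated with the GPR7 agonist NPW; 0% = agonist plus vehicle and 100% = vehicle alone without agonist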
MCHR1 antagonist: MCHR1 (human) antagonism in GPR7 counter-screen; shares compounds with GPR7 antagonist; MCHR1-expressing cells, fluorescence antagonist assay; inhibition, % at 4.4 µM; 62% of 2,400 active; AID 2148; in the data active means inhibition above about 22%;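 further: 0% = vehicle with agonist and 100% = vehicle without agonist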
* hit, by the source's call; · = not tested or not shown.

SMILES | OX1R antag-1 | OX1R antag-2 | GPR7 antagonist | TAAR1 agonist | TAAR1 antag | CHO parental Ca | GPR7 antag conf | MCHR1 antagonist
O=C(NC1CCCC1)C(c1ccccc1)N(Cc1ccco1)C(=O)Cc1cccs1 (configuration not stated) | -14 | 33 | 42* | 2 | 25 | -23 | 35* | 21
CC(C)c1ccc(NC(=O)COC(=O)Cn2cnc3c2c(=O)n(C)c(=O)n3C)cc1 | · | · | · | 1 | -15 | · | · | ·
Cc1cccnc1NC(=O)c1cccc(S(=O)(=O)NCc2ccccc2)c1 | -6 | 21 | · | 2 | 18 | -20 | · | ·
CCCCNC(=O)c1[nH]c(C)c(C(C)=O)c1C | -4 | 14 | -6 | 2 | 12 | -2 | · | ·
Cc1cccc(C)c1NC(=O)C(c1ccccc1F)n1c(=O)c(-c2cc3ccccc3[nH]2)nc2ccccc21 (configuration not stated) | · | · | · | 0 | 6 | · | · | ·
CCN(CC)Cc1cc(NC2=NS(=O)(=O)c3ccccc32)ccc1OC(=O)c1ccccc1 | -6 | 11 | 6 | 1 | -7 | 12 | · | ·
COCCN(C(=O)c1csnn1)C(C(=O)NC1CCCC1)c1ccccc1 (configuration not stated) | -24 | 15 | 44* | -1 | 9 | -18 | 1 | -6
COc1ccccc1C=NNC(=O)NN=Cc1ccccc1OC | · | · | · | -1 | -3 | · | · | ·
OC(CNCC1CCCO1)Cn1c2ccc(Cl)cc2c2cc(Cl)ccc21 (configuration not stated) | 26 | 8 | 53* | 19 | 30 | 15 | 53* | 54*
c1ccc(C[C@H]2CN=C(Nc3ccccc3)N2CCCC2CCCC2)cc1 | -25 | 8 | 46* | · | · | -13 | 51* | 34*
CCn1c(=O)c2cc(C(=O)Nc3ccc(OC)cc3OC)sc2c2ccccc21 | 1 | 13 | -19 | 0 | 6 | -5 | · | ·
COc1ccc(NC(=O)Nc2cccc([N+](=O)[O-])c2)cc1Cl | 29 | 74* | 35* | 13 | 27 | 5 | 38* | 59*
CC1(C)CC(Cc2ccccc2C(F)(F)F)N(C(=O)OC(C)(C)C)C1 (configuration not stated) | · | · | · | 3 | -16 | · | · | ·
c1ccc(CN(Cc2ccccc2)c2nn[nH]n2)cc1 | -2 | 12 | 0 | 1 | -13 | -13 | · | ·
Cc1cccc(Cl)c1NC(=O)N(C)c1ccccc1 | · | · | · | 1 | 3 | · | · | ·
CC(C)Cc1ccc(C(C)C(=O)OCC(=O)c2c[nH]c3ccccc23)cc1 (configuration not stated) | 39* | 6 | 34* | 55* | 22 | 75* | 67* | 78*
Cc1ccc(OCC(O)Cn2c(=N)n(CCN3CCCCC3)c3ccccc32)cc1 (configuration not stated) | -21 | 8 | 28* | 8 | 3 | -21 | 41* | 39*
O=C1C=C(Nc2ccccc2C(=O)O)c2ccccc2C1=O | -6 | 51 | -13 | 1 | -14 | -5 | · | ·
CC1=C(C(=O)N2CCCCCC2)CC(CC(=O)NCc2cccs2)C(=O)N1Cc1ccccc1 (configuration not stated) | · | · | · | -1 | -4 | · | · | ·
N#CC(C#N)=Cc1cnc(N2CCN(c3ccccc3)CC2)s1 | -22 | 18 | 41* | 1 | 8 | -8 | 12 | 42*
O=C(Nc1ccc2c(c1)OCCO2)C1C(c2ccccc2)=Nc2ccccc2N1C(=O)c1cccnc1 (configuration not stated) | · | · | · | 8 | -15 | · | · | ·
COCCNc1nc(NCCOc2ccccc2)c2sc(-c3ccccc3)cc2n1 | · | · | · | 1 | 21 | · | · | ·
O=C(N/N=C/c1cc([N+](=O)[O-])ccc1O)c1cccc2ccccc12 | 13 | 32 | 27* | -1 | -3 | 28 | 5 | 7
Cc1cc(NC(=O)c2ccc3c(c2)C(=O)N(C2CCCCC2)C3=O)no1 | -7 | 10 | 3 | 3 | -15 | -11 | · | ·
COc1ccccc1NS(=O)(=O)c1cc(NC(=O)Cc2n[nH]c(=O)c3ccccc23)ccc1Cl | 16 | 10 | · | 4 | 29 | -5 | · | ·
SMILES | OX1R antag-1 | OX1R antag-2 | GPR7 antagonist | TAAR1 agonist | TAAR1 antag | CHO parental Ca | GPR7 antag conf | MCHR1 antagonist
CCC[C@@H](CN[C@@H](CNC)[C@H](C)CC)NCC1CCC(C(C)(C)C)CC1 (some centres not stated) | -27 | 23 | 47* | 19 | 8 | -8 | 51* | 64*
O=C(NN=C1CCCC1)c1ccccc1OCCOc1ccccc1 | -4 | 5 | 22* | 8 | 17 | -22 | 15 | 27*
Cc1ccccc1NC(=O)Nc1ccc(C(F)(F)F)cc1 | 0 | 33 | 54* | 7 | -10 | 25 | 69* | 52*
OCc1ccccc1N=c1ssnc1Cl | 4 | 12 | 31* | · | · | -23 | 4 | 18
Nc1[nH]c(C(=O)c2ccccc2)c(-c2ccccc2[N+](=O)[O-])c1C(=O)NCCc1c[nH]c2ccccc12 | · | · | · | 10 | 22 | · | · | ·
Nc1nccc(/C=C/c2c(F)cccc2Cl)n1 | -24 | 28 | 5 | -1 | -5 | -12 | · | ·
COc1ccc(OC)c(CN2C(=O)c3ccccc3C2c2nnnn2-c2c(C)cccc2C)c1 (configuration not stated) | · | · | · | 0 | -21 | · | · | ·
O=C(c1ccc(S(=O)(=O)Nc2ccccc2)cc1)N1CCCCCCC1 | -27 | 19 | 25* | 33 | 26 | -16 | 19 | 17
CCOC(=O)c1cc2ccccc2n1CCN(CC)CC | -42 | 8 | 31* | 23 | -13 | -17 | 6 | 6
CCOc1ccc(OCCC(=O)OCC(=O)NCCc2ccc(S(N)(=O)=O)cc2)cc1 | -10 | 7 | · | 0 | -4 | -17 | · | ·
Cc1cc(C)cc(NC(=O)CCc2ccc(C)o2)c1 | -22 | 15 | 29* | -4 | -10 | -12 | -12 | 7
Cc1cc(Br)cn2c(Cc3ccccc3C(F)(F)F)c(-c3ccc(F)cc3)nc12 | · | · | · | 5 | 22 | · | · | ·
C=CCCC(=O)NC1CC(C)(C)Cc2c1cnn2-c1ccc(OC)cc1 (configuration not stated) | -30 | 23 | 26* | -1 | -2 | -19 | 1 | -1
CCN(CC)CCn1c(=N)n(CC(O)COc2ccccc2)c2ccccc21 (configuration not stated) | -8 | 11 | 29* | -1 | -13 | -7 | 23 | 19
COc1ccc(C(=O)/C=C/c2cn(CC(O)CN3CCOCC3)c3ccccc23)cc1 (configuration not stated) | -12 | 16 | -6 | · | · | 2 | · | ·
COc1ccc(C2CC(=O)C(C=NCCN3CCOCC3)=C(O)C2)cc1 (configuration not stated) | -15 | 2 | 23* | 4 | -13 | -15 | -1 | 5
COC(=O)[C@]12C[C@H](CC(=O)NCCCCc3ccccc3)C(=O)N(Cc3ccccc3)C1=C[C@H](C1CCCC1)O[C@@H]2C | · | · | · | 0 | -15 | · | · | ·
CC1(C)CC(=O)C(C=NCCCO)=C(O)C1 | 0 | 10 | 27* | 6 | -2 | 6 | 8 | -3
CCOC(=O)C1(C)CCN1C(=O)c1ccc(C)cc1 (configuration not stated) | · | · | · | -2 | -18 | · | · | ·

Screening data as filed in PubChem BioAssay.
